Activity and inhibition data for twelve compounds are collected here from ChEMBL document CHEMBL3877280, “Discovery of novel rivastigmine-hydroxycinnamic acid hybrids as multi-targeted agents for Alzheimer's disease” (Eur J Med Chem, 2017).

Data set [1] can be described thus: Antioxidant activity assessed as DPPH radical scavenging activity at 10 uM incubated under dark condition for 60 mins by spectrophotometric method relative to control. The class given is functional. Put shortly: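 DPPH scavenging: compound at 10 µM final added to DPPH in ethanol (100 µM final), kept in dark at 25-26 °C for 60 min under dim light. Absorbance read at 517 nm. Capacity = (A1 − A2)/A1 × 100%, with A1 the control absorbance.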
On the technique in general: Loss of DPPH colour is used to gauge radical scavenging.

Data set [2] concerns the target Cholinesterase (Homo sapiens) (UniProt P06276). In words: Inhibition of BuChE (unknown origin) at 5 uM using acetylthiocholine iodide as substrate preincubated for 60 mins followed by substrate addition measured after 5 mins by Ellman's method relative to control. Put shortly: (§1)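 Ellman method at 37 °C. BuChE stock made in 0.1% gelatin, diluted to 0.13-0.100 AU/min. Enzyme preincubated with compound for 60 min in 0.1 M phosphate pH 8.0 with 40 µM DTNB, then 20 µM acetylthiocholine iodide added. A412 rate followed for 5 min against an enzyme-free blank; triplicates; percent inhibition from rates.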

For the next data set, the system named is HT-22. In words: Cytoprotective activity against H2O2-induced cell death in mouse HT22 cells assessed as increase in cell viability at 10 to 30 uM preincubated for 30 mins followed by H2O2 addition measured after 24 hrs by MTT assay. The class given is functional, cell-based. The gist of the method:
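HT22 cells (DMEM/10% FBS, 10,000 cells/well) pretreated with compound for 30 min, then 500 µM H2O2 for 24 h. Viability by MTT; vehicle controls; mean ± SEM, n = 6.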

For data set [3], the species on record is Mus musculus. The data set can be described thus: Cytotoxicity against mouse HT22 cells assessed as reduction in cell viability at 10 uM after 24 hrs by MTT assay. To be noted: ht-22, 24 h. Format: toxicity, cell-based. Put shortly:
(§2)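 HT22 cells grown in DMEM + 10% FBS at 37 °C, 5% CO2, seeded at 10,000 cells/well. Exposed to compound for 24 h; vehicle-only controls. Viability by MTT, mean ± SEM, n = 6.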
In general terms: Formazan colour is commonly taken as a measure of viable cells.

Data set [4] has as its target Amyloid-beta precursor protein (Homo sapiens) (UniProt P05067). In words: Inhibition of HFIP-pretreated amyloid beta (1 to 42) (unknown origin) self-induced aggregation at 10 uM after 24 hrs by thioflavin-T fluorescence assay relative to control.
The target in data set [5] is Cholinesterase (Homo sapiens) (UniProt P06276). The data set can be described thus: Inhibition of BuChE (unknown origin) at 1 uM using acetylthiocholine iodide as substrate preincubated for 60 mins followed by substrate addition measured after 5 mins by Ellman's method relative to control. Put shortly:
as §1

Data set [6] is filed under the species Mus musculus. The data set can be described thus: Cytotoxicity against mouse HT22 cells assessed as reduction in cell viability at 100 uM after 24 hrs by MTT assay. Format: toxicity, cell-based. To be noted: ht-22, 24 h. The gist of the method: as §2
A short description of data set [7]: Copper chelating activity assessed as Cu2+-compound complex formation by measuring bathochromic shift at 10 uM after 30 mins by UV-Visible spectrometric method. The gist of the method:
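CuCl2 in water and compound (methanol stock diluted in PBS) brought up in absolute ethanol. Mixture stood 30 min at room temperature, then absorption spectrum recorded at room temperature.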

A short description of data set [8]: Cytoprotective activity against glutamate-induced cell death in mouse HT22 cells assessed as cell viability at 10 to 30 uM preincubated for 30 mins followed by H2O2 addition measured after 24 hrs by MTT assay. The class given is functional, HT-22. Put shortly: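 HT22 cells (DMEM/10% FBS, 10,000 cells/well) pretreated with compound for 30 min, then 2 mM glutamate for 24 h. Viability by MTT; vehicle controls; mean ± SEM, n = 6.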

Molecules are shown by their SMILES. The source made the active and inactive calls. The calls are words filed in the database; no cut-off is given here.

Chain of Amyloid-beta precursor protein (Homo sapiens) (P05067 whole entry): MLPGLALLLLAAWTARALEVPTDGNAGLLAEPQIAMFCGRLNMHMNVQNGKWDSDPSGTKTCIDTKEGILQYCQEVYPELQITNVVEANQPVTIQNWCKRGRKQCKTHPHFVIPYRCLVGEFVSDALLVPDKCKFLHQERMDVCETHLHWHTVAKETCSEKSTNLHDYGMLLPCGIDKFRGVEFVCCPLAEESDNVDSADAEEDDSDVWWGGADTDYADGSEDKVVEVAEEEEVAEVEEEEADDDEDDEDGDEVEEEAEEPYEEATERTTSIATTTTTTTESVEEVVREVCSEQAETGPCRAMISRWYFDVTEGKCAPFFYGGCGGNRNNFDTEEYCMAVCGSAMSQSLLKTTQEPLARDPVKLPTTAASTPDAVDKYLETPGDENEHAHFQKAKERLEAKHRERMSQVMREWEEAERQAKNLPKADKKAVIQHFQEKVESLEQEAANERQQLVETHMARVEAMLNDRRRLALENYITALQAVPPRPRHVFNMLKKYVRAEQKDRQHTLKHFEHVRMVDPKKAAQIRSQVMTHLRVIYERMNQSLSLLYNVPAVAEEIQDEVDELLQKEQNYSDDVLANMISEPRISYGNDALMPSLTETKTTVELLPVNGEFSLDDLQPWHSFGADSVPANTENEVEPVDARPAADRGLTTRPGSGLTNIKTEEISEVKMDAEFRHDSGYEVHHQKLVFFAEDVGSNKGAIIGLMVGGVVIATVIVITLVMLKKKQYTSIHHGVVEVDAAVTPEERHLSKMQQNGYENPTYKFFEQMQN
Chain of Cholinesterase (Homo sapiens) (P06276 whole entry): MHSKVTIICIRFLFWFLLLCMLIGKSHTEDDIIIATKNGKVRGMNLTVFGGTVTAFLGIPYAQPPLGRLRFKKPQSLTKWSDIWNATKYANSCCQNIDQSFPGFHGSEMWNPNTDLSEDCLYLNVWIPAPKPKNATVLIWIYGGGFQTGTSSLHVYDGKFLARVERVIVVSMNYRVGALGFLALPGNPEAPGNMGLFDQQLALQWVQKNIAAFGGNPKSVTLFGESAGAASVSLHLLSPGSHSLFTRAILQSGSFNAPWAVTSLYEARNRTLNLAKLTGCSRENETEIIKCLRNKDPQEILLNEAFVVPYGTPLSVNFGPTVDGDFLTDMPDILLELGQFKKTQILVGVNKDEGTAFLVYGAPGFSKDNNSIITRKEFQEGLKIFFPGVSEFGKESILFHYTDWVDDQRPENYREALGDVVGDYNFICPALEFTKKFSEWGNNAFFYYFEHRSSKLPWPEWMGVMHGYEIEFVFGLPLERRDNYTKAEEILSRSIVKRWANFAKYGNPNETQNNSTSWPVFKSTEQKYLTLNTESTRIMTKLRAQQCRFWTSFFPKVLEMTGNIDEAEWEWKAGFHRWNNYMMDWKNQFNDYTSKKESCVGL

With `COc1cc(/C=C/C(=O)O)ccc1O`, the Activity in [1] turned out to be 19.9%.
Regarding `O=C(O)/C=C/c1ccc(O)c(O)c1`, the Activity in data set [1] was 64.6%.
Usually inhibition stands for the relative decrease from the control value, in per cent. `CCN(C)C(=O)Oc1cccc(CNC(=O)/C=C/c2ccc(O)c(O)c2)c1`: the inhibition was 97% in [2], 77.6% in [4] and 80.8% in data set [5]. The result with HT-22 was Active. The results for the Activity entry (in the data set listed under Mus musculus [3]; in [1]; in the data set filed under Mus musculus [6]) were “Non-Toxic”, 69.7% and “Toxic”, respectively.
As to `Nc1c(/N=N/c2ccc(-c3ccc(/N=N/c4cc(S(=O)(=O)O)c5ccccc5c4N)cc3)cc2)cc(S(=O)(=O)O)c2ccccc12`, the inhibition in data set [4] turned out to be 86.5%.
For `CCN(C)C(=O)Nc1cccc(NC(=O)/C=C/c2ccc(O)c(OC)c2)c1`, the inhibition in data set [2] stood at 36.6%; in data set [4], 2.2%; in [5], 19.4%. Moreover, the outcome with HT-22 was Active. The values for the Activity result (in the data set listed under Mus musculus [3]; in data set [1]; in the data set listed under Mus musculus [6]) were “Non-Toxic”, 24.1% and “Toxic”, respectively.
`CCN(C)C(=O)Oc1cccc(CCNC(=O)/C=C/c2ccc(O)c(O)c2)c1`: the inhibition turned out to be 92% in data set [2], 85.3% in data set [4] and 76.3% in data set [5]. The result (in data set [7]; in the data set with HT-22) was Active. Moreover, the Activity result in the data set filed under Mus musculus [3] was “Non-Toxic”; in data set [1] it was 51.7%; in the data set listed under Mus musculus [6], “Toxic”.
As for `CCN(C)C(=O)Oc1cccc(NC(=O)/C=C/c2ccc(O)c(O)c2)c1`, the inhibition stood at 91% in data set [2], 73.2% in data set [4] and 49.6% in [5]. Further, the Activity in data set [8] was 52.9%; in the data set filed under Mus musculus [3] it was “Non-Toxic”; in data set [1] it was 37%; in the data set listed under Mus musculus [6], “Toxic”. For the same compound, the result in the data set on HT-22 was Active.
Regarding `CCN(C)C(=O)Oc1cccc(CCNC(=O)/C=C/c2ccc(O)c(OC)c2)c1`, the inhibition in [2] was 96.6%; in data set [4], 2.2%; in [5] it was 72.3%. Moreover, the outcome with HT-22 was Active. The Activity result is “Non-Toxic” in the data set listed under Mus musculus [3], 18.1% in [1] and “Toxic” in the data set listed under Mus musculus [6].
Turning to `CCN(C)C(=O)Oc1cccc([C@H](C)N(C)C)c1`, the inhibition in data set [2] amounted to 93%; in data set [5], 61%.
Take `CCN(C)C(=O)Oc1cccc(CNC(=O)/C=C/c2ccc(O)c(OC)c2)c1`: the figures for the inhibition in data set [2], in data set [4] and in data set [5] were 97.9%, 3.2% and 87.9%, respectively. For the same compound, the Activity result in the data set filed under Mus musculus [3] was “Non-Toxic”; in data set [1], 17.9%; in the data set listed under Mus musculus [6] it was “Toxic”.
As to `CCN(C)C(=O)Oc1cccc(NC(=O)/C=C/c2ccc(O)c(OC)c2)c1`, the inhibition in [2] was 98.3%; in [4], 13.2%; in data set [5], 98%. In addition, in the data set on HT-22, the result was Active. In addition, the Activity entry was “Non-Toxic” in the data set listed under Mus musculus [3], 19.5% in [1] and “Toxic” in the data set filed under Mus musculus [6].
`CCN(C)C(=O)Nc1cccc(NC(=O)/C=C/c2ccc(O)c(O)c2)c1`: the values for the inhibition in [2], in data set [4] and in [5] were 24.4%, 82.5% and 13.8%, respectively. The Activity in [8] was 56.9%; in the data set filed under Mus musculus [3], “Non-Toxic”; in data set [1], 64.7%; in the data set listed under Mus musculus [6], “Toxic”. For the same compound, in the data set with HT-22, the outcome was Active.
